Test results from PubChem BioAssay AID588510 (Broad Institute, 2011).

target: Protein LANA1 (Human herpesvirus 8 type P (isolate GK18)) (UniProt Q9QR71); experiment: GST-LANA peptide binding to nucleosomes, inhibition – biochemical, ELISA, dry powder samples, orthogonal assay, dose response (AID 588510); details: GST-LANA 1-23 binding to nucleosomes, ELISA 450 nm; series mostly up to 50 µM; activity (ratio to control): at the top concentration
In short: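 Assay system: Plate-coated purified nucleosomes with GST-tagged LANA N-terminal peptide 1-23; Input: nucleosomes 1.5 µg per well; Buffer or medium: Milk-blocked nucleosome-coated wells; Also added: GST-LANA 1-23, 7.5 µg/mL; Dosing: pinned compound, dose series; Incubation: compound plus GST-LANA 90 min 4 °C, substrate 30 min RT; Detection: colorimetric ELISA, anti-GST and secondary antibodies, absorbance 450 nm.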

Chain of Protein LANA1 (Human herpesvirus 8 type P (isolate GK18)) (Q9QR71 whole entry, looked up): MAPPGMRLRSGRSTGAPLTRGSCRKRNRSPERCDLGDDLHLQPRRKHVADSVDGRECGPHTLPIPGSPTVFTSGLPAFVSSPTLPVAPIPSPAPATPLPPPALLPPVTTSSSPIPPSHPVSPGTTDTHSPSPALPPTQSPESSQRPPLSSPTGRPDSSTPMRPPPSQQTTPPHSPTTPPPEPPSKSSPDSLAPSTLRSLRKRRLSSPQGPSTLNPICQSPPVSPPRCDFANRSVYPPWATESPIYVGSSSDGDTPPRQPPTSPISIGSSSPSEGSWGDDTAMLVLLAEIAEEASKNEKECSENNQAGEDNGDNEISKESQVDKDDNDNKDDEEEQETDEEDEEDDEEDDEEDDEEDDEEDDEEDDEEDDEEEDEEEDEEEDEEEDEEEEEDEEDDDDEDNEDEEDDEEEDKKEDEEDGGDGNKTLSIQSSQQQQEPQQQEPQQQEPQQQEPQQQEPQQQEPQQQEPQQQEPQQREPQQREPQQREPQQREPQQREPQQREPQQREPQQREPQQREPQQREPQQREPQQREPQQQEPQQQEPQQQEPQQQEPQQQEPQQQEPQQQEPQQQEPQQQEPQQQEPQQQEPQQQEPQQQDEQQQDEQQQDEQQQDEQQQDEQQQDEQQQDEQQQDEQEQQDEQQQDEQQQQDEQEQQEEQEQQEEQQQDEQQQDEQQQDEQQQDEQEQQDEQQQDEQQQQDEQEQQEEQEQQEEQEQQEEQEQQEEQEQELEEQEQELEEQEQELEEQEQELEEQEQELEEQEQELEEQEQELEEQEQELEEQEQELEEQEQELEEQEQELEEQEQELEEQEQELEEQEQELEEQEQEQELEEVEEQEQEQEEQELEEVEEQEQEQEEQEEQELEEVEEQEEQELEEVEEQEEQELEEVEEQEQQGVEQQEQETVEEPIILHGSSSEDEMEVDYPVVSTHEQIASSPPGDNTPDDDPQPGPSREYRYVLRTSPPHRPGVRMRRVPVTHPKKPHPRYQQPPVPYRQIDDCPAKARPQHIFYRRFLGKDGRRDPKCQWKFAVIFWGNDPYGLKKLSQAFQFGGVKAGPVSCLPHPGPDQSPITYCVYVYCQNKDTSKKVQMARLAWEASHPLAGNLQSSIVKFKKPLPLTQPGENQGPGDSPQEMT

Activity (ratio to control), inactive:
Cc1ccc(Cl)cc1N1CCN(C(=O)C2CCN(S(C)(=O)=O)CC2)CC1 99.1%, CC(C)(C)C1(C)OC(=O)C(=Cc2ccc(OCC(=O)Nc3ccccc3)cc2)C(=O)O1 (stereo not drawn) 94.4%, O=C(CCCN1C(=O)c2cccc3cccc(c23)C1=O)N1CCN(c2ccccc2)CC1 130%, CC1Cc2ccccc2N1C(=O)CSc1ncccn1 (stereo not drawn) 140%, CC(=O)Nc1ccc(-c2cn3ccsc3n2)cc1 127%, CC(=O)Nc1cccc(N)c1 97.2%, Cc1cc(C)cc(NS(=O)(=O)c2ccc3c(c2)C(C)(C)C(=O)N3C)c1 99.5%, Cc1cccc(N2C(=O)c3cccc4c(N(C)CCO)ccc(c34)C2=O)c1 114%, Cc1cc(C)c2nc(C(F)(F)F)nc(NCCCN3CCCC3=O)c2c1 95.3%, Clc1ccc(-c2nnc3sc(-c4ccc(Br)o4)nn23)cc1 97.5%, COc1ccc2ccccc2c1C(O)c1nccn1C (stereo not drawn) 92.2%, O=S(=O)(Nc1cc(Cl)ccc1N1CCOCC1)c1ccccc1Cl 105%, COc1ccc(C2C=C(c3ccc(Br)cc3)Nc3nc(NS(C)(=O)=O)nn32)cc1 (stereo not drawn) 99.7%
